Measured values reported in PMC2718129 (Molecular cancer therapeutics, 2009).
“And” between values parts separate entries of the source, which are not always exact repeats. Equal values may be shown once. Read-outs that look alike come from different tables or passages of the source. Values belong to the compound of their own block, whether it stands above or below them.

Columns and labels:
[1] = tested on: IGROV-1 human ovarian cancer xenografts; experiment: IGROV-1 ovarian cancer xenograft efficacy study; assay type: in vivo, athymic mice; conditions: IGROV-1 xenografts
[2] = mice, 10 mg/kg; cited from earlier work
[3] = tested on: LoVo cells; experiment: Antiproliferative GI50 assay, LoVo; assay type: cell-based; conditions: Homo sapiens, 96 h, read-out: antiproliferative GI50
How it was run: (§1)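 Cells grown in DMEM with 2 mmol/L glutamine, penicillin/streptomycin and 10% FBS at 37°C in 5% CO2, and mycoplasma-negative by PCR. Continuous 96 h exposure to test compound. Proliferation was read by Alamar Blue or sulforhodamine B, and GI50 was taken as the concentration giving 50% inhibition of proliferation.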

[4] = tested on: SNUC2B cells; experiment: Antiproliferative GI50 assay, SNUC2B; assay type: cell-based; conditions: Homo sapiens, SNU-C2B, 96 h, read-out: antiproliferative GI50
How it was run: as §1

[5] = tested on: AKT phosphorylation (Ser473, Thr308) in U87MG tumor xenografts; experiment: Pharmacodynamic AKT phosphorylation in U87MG xenografts; assay type: in vivo, athymic mice
[6] = tested on: poly(ADP-ribose) polymerase cleavage in U87MG xenografts; experiment: PARP cleavage in U87MG xenografts; assay type: in vivo, athymic mice; conditions: 4 hours after oral dosing with 25 to 150 mg/kg
[7] = tested on: U87MG human glioblastoma xenografts; experiment: U87MG glioblastoma xenograft efficacy study; assay type: in vivo, athymic mice; conditions: for T/C (final tumor weights) / tumor growth inhibition: U87MG xenografts; for tolerability of doses: i.p. dosing for 14 days
[8] = tested on: HCT116 cells; experiment: Antiproliferative GI50 assay, HCT116; assay type: cell-based; conditions: Homo sapiens, HCT-116, 96 h, read-out: antiproliferative GI50
How it was run: as §1

[9] = tested on: U87MG human glioblastoma xenografts; conditions: PTEN-null U87MG glioblastoma xenografts; cited from earlier work
[10] = tested on: AKT phosphorylation (Ser473, Thr308) in U87MG tumor xenografts; conditions: for a short time; cited from earlier work
[11] = tested on: forkhead transcription factor translocation; conditions: read-out: 50% inhibition of forkhead transcription factor translocation; previously reported; cited from earlier work
[12] = target: p110γ (Homo sapiens, UniProt P48736); experiment: Phosphatidylinositide 3-kinase scintillation proximity assay, p110γ; assay type: biochemical; conditions: read-out: IC50 against p110γ; 1 μmol/L ATP
[13] = tested on: phosphorylation of GSK3β in U87MG tumor xenografts; experiment: Pharmacodynamic GSK3β phosphorylation in U87MG xenografts; assay type: in vivo, athymic mice; conditions: 50 mg/kg b.i.d or 100 mg/kg u.i.d i.p. for 4 days
[14] = tested on: panel of human cancer cell lines and human umbilical vein endothelial cells; experiment: Antiproliferative GI50 assay, cell line panel; assay type: cell-based; conditions: 96 hours continuous exposure
How it was run: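 Tumor lines were grown in DMEM with 2 mmol/L glutamine, antibiotics and 10% FBS at 37°C in 5% CO2, and read by Alamar Blue or sulforhodamine B. Pooled HUVEC were used at passages 3 to 8 and read by an alkaline phosphatase assay. Exposure was continuous for 96 h. GI50 is the mean of three independent determinations.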

[15] = Pharmacokinetics of PI-540 and PI-620 in BALB/c mice; assay type: in vivo; conditions: for volume of distribution: female BALB/c mice, 10 mg/kg i.v.; for plasma clearance / oral bioavailability / terminal half-life in plasma / terminal half-life in tissues / spleen to plasma ratio: mice; for plasma clearance / terminal half-life in plasma / terminal half-life in tissues / spleen to plasma ratio: 10 mg/kg; for oral bioavailability: 10 mg/kg i.v. and p.o.; for terminal half-life in plasma / terminal half-life in tissues: after i.v. administration; for spleen to plasma ratio: following i.v. dosing
[16] = tested on: phosphorylation of GSK3β Ser9 in U87MG cells; experiment: Electrochemiluminescent immunoassay; assay type: cell-based, human
How it was run: (§2)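 U87MG cells were seeded at 8 × 10^4 cells/mL and treated 48 h later for 2 or 8 h with 5 to 500 nmol/L inhibitor. Cells were lysed and freeze-thawed once at -80°C, and lysate went directly onto Meso Scale multiplex phospho/total plates with overnight sample incubation before secondary antibody. One well from each of three independent plates was read. IC50 is given as mean ±SD.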

[17] = tested on: phosphorylation of AKT (Thr308, Ser473) in U87MG cells; experiment: Electrochemiluminescent immunoassay; assay type: cell-based, human; conditions: 2 or 8 h
How it was run: as §2

[18] = tested on: phosphorylation of S6 ribosomal protein Ser235/Ser236 in U87MG cells; experiment: Electrochemiluminescent immunoassay; assay type: cell-based, human; conditions: at 2 hours and, more potently, at 8 hours
How it was run: as §2

[19] = tested on: phosphorylation of p70S6K Thr421/Ser424 in U87MG cells; experiment: Electrochemiluminescent immunoassay; assay type: cell-based, human; conditions: at 2 hours and, more potently, at 8 hours
How it was run: as §2

[20] = 25 mg/kg oral daily for 13 days
[21] = 25 mg/kg daily p.o. for 19 days
[22] = 50 mg/kg b.i.d or 100 mg/kg u.i.d i.p. for 4 days, at 1 hour
[23] = 50 mg/kg b.i.d. i.p. for 14 days, 50 mg/kg
[24] = 25 mg/kg b.i.d i.p. for 14 days, 25 mg/kg
[25] = 50 mg/kg u.i.d i.p. for 14 days

Chain of p110γ (P48736 whole entry, species assumed): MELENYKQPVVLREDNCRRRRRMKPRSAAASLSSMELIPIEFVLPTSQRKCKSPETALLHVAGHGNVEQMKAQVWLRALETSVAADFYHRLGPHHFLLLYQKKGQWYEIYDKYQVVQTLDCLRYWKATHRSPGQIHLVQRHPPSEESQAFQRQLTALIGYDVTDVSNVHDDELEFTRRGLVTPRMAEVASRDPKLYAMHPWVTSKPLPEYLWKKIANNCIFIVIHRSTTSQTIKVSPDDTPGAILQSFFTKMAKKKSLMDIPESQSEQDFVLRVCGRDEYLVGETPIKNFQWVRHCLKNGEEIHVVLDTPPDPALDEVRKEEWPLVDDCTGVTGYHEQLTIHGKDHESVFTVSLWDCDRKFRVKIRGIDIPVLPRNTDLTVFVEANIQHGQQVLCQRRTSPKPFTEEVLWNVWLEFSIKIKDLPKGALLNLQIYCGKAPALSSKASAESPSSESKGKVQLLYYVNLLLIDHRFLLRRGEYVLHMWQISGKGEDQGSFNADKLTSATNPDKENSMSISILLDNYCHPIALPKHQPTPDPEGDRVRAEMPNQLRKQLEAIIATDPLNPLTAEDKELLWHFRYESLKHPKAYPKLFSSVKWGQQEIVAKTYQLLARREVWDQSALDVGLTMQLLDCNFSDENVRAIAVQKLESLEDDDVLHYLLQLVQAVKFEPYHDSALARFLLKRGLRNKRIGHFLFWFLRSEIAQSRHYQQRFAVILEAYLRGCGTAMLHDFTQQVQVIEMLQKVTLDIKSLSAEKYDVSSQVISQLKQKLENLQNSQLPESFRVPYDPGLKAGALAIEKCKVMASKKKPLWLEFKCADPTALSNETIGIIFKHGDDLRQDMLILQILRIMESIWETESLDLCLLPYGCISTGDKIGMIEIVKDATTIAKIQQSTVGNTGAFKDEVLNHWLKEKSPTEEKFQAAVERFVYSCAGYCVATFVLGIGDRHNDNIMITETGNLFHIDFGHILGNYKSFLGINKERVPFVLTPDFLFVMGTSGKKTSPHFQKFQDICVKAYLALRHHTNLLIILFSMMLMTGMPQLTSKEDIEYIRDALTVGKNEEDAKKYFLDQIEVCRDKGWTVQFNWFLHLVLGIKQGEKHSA

Structure (SMILES): CS(=O)(=O)N1CCN(Cc2cc3nc(-c4cccc5[nH]ncc45)nc(N4CCOCC4)c3s2)CC1 [GDC-0941, 2-(1H-Indazol-4)-6-(4-methanesulfonyl-piperazin-1-ylmethyl)-4-morpholin-4-yl-thieno[3,2-d]pyrimidine]
- T/C [1, 20]: 50.5%
- tumor growth inhibition [1, 20]: 49.5%
- T/C ([1]; 150 mg/kg oral daily for 13 days): 19.7%
- tumor growth inhibition ([1]; 150 mg/kg oral daily for 13 days, 150 mg/kg): 80% and 80.3%
- oral bioavailability [2]: 78%
- GI50 [3]: 0.18 µM
- GI50 [4]: 1.63 µM
- levels of activated AKT Ser473 in tumor ([5]; 150 mg/kg daily p.o. for 19 days, 4 hours after the last dose): undetectable
- duration of maintained inhibition of AKT Ser473 phosphorylation in tumor ([5]; oral dosing): > 8 h
- poly(ADP-ribose) polymerase cleavage in tumor samples [6]: clear increase
- T/C (final tumor weights) [7, 21]: 23.4%
- tumor growth inhibition [7, 21]: 76.6%
- T/C (final tumor weights) ([7]; 150 mg/kg daily p.o. for 19 days): 2.3%
- tumor growth inhibition ([7]; 150 mg/kg daily p.o. for 19 days, 150 mg/kg): 98% and 97.7%
- tolerability of therapy ([7]; athymic mice, 25 to 150 mg/kg daily p.o. for 19 days, all groups gained weight at similar rates to controls): well tolerated
- GI50 [8]: 0.905 µM

- GI50 [3]: 0.022 µM
- GI50 [4]: 0.827 µM
Structure (SMILES): Oc1cccc(-c2nc(N3CCOCC3)c3oc4ncccc4c3n2)c1 [PI-103]
- growth inhibition in xenografts [9]: > 50%
- inhibition of phosphorylation of AKT Ser473 in tumor [10]: ≤ 50%
- IC50 [11]: 0.03 µM

Structure (SMILES): CN1CCN(Cc2cc3nc(-c4cccc(O)c4)nc(N4CCOCC4)c3s2)CC1 [PI-540]
- IC50 [12]: > 0.3 µM
- inhibition of phosphorylation of GSK3β in tumor [13]: no detectable inhibition
- growth inhibition potency in each cell line of the panel [14]: submicromolar
- volume of distribution [15]: 300 mL
- plasma clearance [15]: high
- oral bioavailability [15]: < 10%
- terminal half-life in plasma [15]: 0.24 h
- terminal half-life in tissues [15]: 7.6 h
- spleen to plasma ratio [15]: 31
- inhibition of phosphorylation on AKT Ser473 in tumor [5, 22]: > 50%
- inhibition of phosphorylation on AKT Thr308 in tumor [5, 22]: > 50%
- fold less potent in inhibiting phosphorylation of GSK3β Ser9 compared with phosphorylation of AKT [16]: 10 fold
- T/C (final tumor weights) [7, 23]: 34% and 33.9%
- tumor growth inhibition [7, 23]: 66% and 66.1%
- tolerability of doses ([7]; athymic mice): very well tolerated

Structure (SMILES): OCCN1CCN(Cc2cc3nc(-c4cccc(O)c4)nc(N4CCOCC4)c3s2)CC1 [PI-620]
- IC50 [12]: > 0.3 µM
- growth inhibition potency in each cell line of the panel [14]: submicromolar
- volume of distribution [15]: 206 mL
- plasma clearance [15]: high
- oral bioavailability [15]: < 10%
- terminal half-life in plasma [15]: 0.9 h
- terminal half-life in tissues [15]: 4.3 h
- spleen to plasma ratio [15]: 13.9
- T/C (final tumor weights) [7, 24]: 27% and 26.7%
- tumor growth inhibition [7, 24]: 73% and 73.3%
- T/C (final tumor weights) [7, 25]: 44.8%
- tumor growth inhibition [7, 25]: 55.2%
- tolerability of doses ([7]; athymic mice): very well tolerated

Structure (SMILES): CO[C@H]1C[C@@H]2CC[C@@H](C)[C@@](O)(O2)C(=O)C(=O)N2CCCC[C@H]2C(=O)O[C@H]([C@H](C)C[C@@H]2CC[C@@H](O)[C@H](OC)C2)CC(=O)[C@H](C)/C=C(\C)[C@@H](O)[C@@H](OC)C(=O)[C@H](C)C[C@H](C)/C=C/C=C/C=C/1C [Rapamycin]
- effect on phosphorylation of AKT [17]: did not affect
- effect on phosphorylation of S6 ribosomal protein [18]: inhibited
- effect on phosphorylation of GSK3β ([16]; 2 or 8 h): did not affect
- effect on phosphorylation of p70S6K [19]: inhibited
